Source: PubChem BioAssay (Broad Institute)
Sampled rows, rich in hits. Any-hit rate of the full collection: about 3.1%.
DENV2 CPE: protects cells from dengue virus 2 cytopathic effect | DENV2-infected cells, cytopathic effect rescue, plate reader | CPE inhibition, % at 9.99 µM | 1.7% of 350,000 active; in the data active = CPE inhibition above about 20%, passing the limit was not always enough; inconclusive = no clear call, values can overlap the other calls; tested in BHK-21 cells
Ecoli rRNA inh: selective bacterial rRNA inhibition in E. coli. E. coli WT GFP vs humanized-ribosome RFP mutants, fluorescence, 24 h; stronger effect = lower value; DMSO median 0, no signal -100. GFP signal change (wild-type ribosome), % (test concentration not listed). 1.6% of 350,000 active;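 active = significant combined selectivity score with lowered wild-type GFP, culture density cut under 30%, mutant RFP and density less affected; inactive = any of these conditions unmet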
miR-122 sensor: miR-122 inhibition in Huh7 cells; 0.3% of 340,000 active; activation (reporter increase), % at 12.5 µM; AID 602342; Huh7 miR-122 Renilla luciferase sensor, 48 h; neutral wells = 0, positive control = 100;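 active = mean replicate activation score at least 90 and every replicate individually at or above 90; inconclusive = only one of the two criteria met; inactive = neither criterion met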;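 also: higher luciferase means less miR-122 activity so hits act as miR-122 inhibitors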
Cneo AK release: Cryptococcus neoformans lysis via adenylate kinase release. C. neoformans lysis, adenylate kinase release luminescence, 4 h; normalised: neutral wells 0, clomiphene wells 100. lysis activity, % at 15 µM. 0.2% of 360,000 active. AID 651654;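 active = mean lysis activity across replicates of at least 80%, whatever share of replicates individually reach that level; inactive = mean lysis activity below 80%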
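Assay system: log-phase C. neoformans yeast / Quantity: yeast cell density of 5 × 10^6 cells/mL / Medium: fresh YPD growth medium / Compound: single dose / Timing: static 4 h at 37 °C with compound, 1 h detection / Measured by: adenylate kinase release luminescence / Read-out: lysis from increased AK signal / Benchmarks: Clomiphene as positive lysis control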
E-selectin induc: induces E-selectin expression in human endothelial cells | 0.37% of 260,000 active | activation, % at 7.58 µM | HUVEC E-selectin immunofluorescence imaging; normalized: neutral wells 0, TNF-alpha wells 100 | AID 686992;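 active = mean E-selectin-positive cell signal at least 10% of the positive control, reached in at least 60% of replicates, without over 20% cell loss; inconclusive = no rule given, readout overlaps actives, possibly toxicity-flagged; inactive = the rest, including those meeting only one limit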
Target sequence (P16581 whole entry, looked up): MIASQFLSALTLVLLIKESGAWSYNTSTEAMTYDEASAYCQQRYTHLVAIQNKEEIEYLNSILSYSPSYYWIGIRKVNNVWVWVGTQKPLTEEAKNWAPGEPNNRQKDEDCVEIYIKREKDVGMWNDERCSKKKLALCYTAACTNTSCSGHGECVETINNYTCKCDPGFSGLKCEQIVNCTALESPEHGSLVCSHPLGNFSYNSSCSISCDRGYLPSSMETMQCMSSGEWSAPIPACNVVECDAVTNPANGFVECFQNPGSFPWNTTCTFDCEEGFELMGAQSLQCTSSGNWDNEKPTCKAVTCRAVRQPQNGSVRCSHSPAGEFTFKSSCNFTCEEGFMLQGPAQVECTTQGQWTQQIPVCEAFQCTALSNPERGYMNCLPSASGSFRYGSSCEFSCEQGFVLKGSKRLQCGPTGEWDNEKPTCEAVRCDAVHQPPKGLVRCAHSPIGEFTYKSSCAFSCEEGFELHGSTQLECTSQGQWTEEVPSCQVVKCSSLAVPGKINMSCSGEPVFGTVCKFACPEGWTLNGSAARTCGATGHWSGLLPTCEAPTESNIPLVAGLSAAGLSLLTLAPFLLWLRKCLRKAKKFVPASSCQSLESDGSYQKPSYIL
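material = human umbilical vein endothelial cells (HUVEC), E-selectin induction | quantity = 3,000 cells/well | medium = EGM-2 growth medium on 0.1% gelatin-coated wells | technique = immunofluorescence imaging | read-out basis = % PE-positive cells | control set = TNF-alpha positive control, DMSO neutral control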
Each line names hits and unclear results; the compound was inactive in the other large screens; ! = a repeat was not active; [ ] = remark or other dose.

O=C(CC1CC1)N1CC2(C1)[C@H](c1ccccc1)[C@@H](CO)N2S(=O)(=O)Cc1ccccc1	none (no result: miR-122 sensor, Cneo AK release)
COc1ccc(NCC(=O)Nc2ccc(Cl)cc2C)c(OC)c1	Ecoli rRNA inh -19 (no result: E-selectin induc)
COc1ccc2c3c(n(C)c2c1)[C@H](CO)N(CC1CC1)CC31CN(Cc2nccs2)C1	none (no result: miR-122 sensor, Cneo AK release)
Cc1cc(C(=O)NC(Cc2c[nH]c3ccccc23)C(=O)O)c(C)o1 (centres undefined)	none
C[C@@H]1CN([C@@H](C)CO)C(=O)c2cc(C#CCc3ccccc3)cnc2O[C@@H]1CN(C)CC1CC1	none (no result: miR-122 sensor, Cneo AK release)
O=C(CCc1ccccc1)N/N=C/c1cc(Br)ccc1O	Ecoli rRNA inh -16 (no result: miR-122 sensor, Cneo AK release, E-selectin induc)
COc1cccc(S(=O)(=O)Nc2ccc3c(c2)C(=O)N(C)C[C@H](OC)[C@H](C)CN[C@@H](C)CO3)c1	DENV2 CPE 20!
O=C(Cc1ccccc1)N1CC2(C1)[C@H](c1ccccc1)[C@@H](CO)N2S(=O)(=O)Cc1ccccc1	DENV2 CPE 33 (no result: miR-122 sensor, Cneo AK release)
CCCNC(=O)N1C[C@H](O)COC[C@@H]2O[C@@H](CC(=O)N3CCOCC3)CC[C@H]21	DENV2 CPE 107.8
CC(C)Cn1c(=O)c(C(=O)Nc2ccncc2)c(O)c2ccccc21	Ecoli rRNA inh -26 (no result: E-selectin induc)
COc1ccc(NS(=O)(=O)c2ccc(NC(=O)c3ccccc3Br)cc2)nn1	Ecoli rRNA inh -26
COc1ccc(S(=O)(=O)N2CC3(CN(C(=O)CN(C)C)[C@H](CO)c4c3c3ccc(OC)cc3n4C)C2)cc1	DENV2 CPE 102 (no result: miR-122 sensor, Cneo AK release)
O=C(C[C@H]1CC[C@H](NC(=O)Nc2ccccc2F)[C@H](CO)O1)NCc1ccc(F)cc1	none (no result: miR-122 sensor, Cneo AK release)
CC(=O)c1c(C)[nH]c(C(=O)Nc2nc(-c3ccc(-c4ccccc4)cc3)cs2)c1C	none (no result: Ecoli rRNA inh)
Cn1c(=O)c([N+](=O)[O-])c(N2CCSCC2)c2ccccc21	none
C[C@@H]1CN([C@H](C)CO)C(=O)c2cc(NC(=O)Nc3ccc(F)cc3)ccc2O[C@H]1CN(C)S(=O)(=O)c1cccs1	E-selectin induc 39
S=c1[nH]nc(-c2ccco2)n1/N=C/C(Cl)=C/c1ccccc1	Ecoli rRNA inh -36
COC(=O)CC#C[C@H](C)[C@@H](NS(=O)(=O)c1ccc(C)cc1)C1CCCCC1	none (no result: miR-122 sensor, Cneo AK release)
COC(=O)[C@H](Cc1ccccc1)NC(=O)N1CCN(c2ccc(F)cc2)CC1	Ecoli rRNA inh -19.6
Cn1cnc(S(=O)(=O)N2CCCCN3[C@H](C2)[C@@H](c2ccc(-c4ccccc4)cc2)[C@@H]3CO)c1	none
O=C1N[C@H](Cc2ccccc2)COCc2cn(nn2)CC[C@H]1Cc1ccc(-c2ccccc2)cc1	none (no result: DENV2 CPE, miR-122 sensor, Cneo AK release, E-selectin induc)
CN(C)CCOCCOc1ccc(Cl)cc1C(C)(C)C	none (no result: miR-122 sensor, Cneo AK release)
C[C@H](CO)N1C[C@H](C)[C@@H](CN(C)S(=O)(=O)c2ccccc2)Oc2ccc(NC(=O)NC3CCCCC3)cc2CC1=O	none
COc1ccc(NC(=O)N(C)C[C@@H]2Oc3c(NS(=O)(=O)c4ccc(OC)cc4)cccc3C(=O)N([C@H](C)CO)C[C@H]2C)cc1	none
COc1ccc(N2CCN(C(=O)c3csc4ccccc34)CC2)cc1	miR-122 sensor 162 (no result: DENV2 CPE, Ecoli rRNA inh, E-selectin induc)
O=C(O)c1cccc(-c2csc(C(O)c3cccc(Cl)c3)n2)c1 (centres undefined)	DENV2 CPE 45.9
CCC(=O)N1CC2(C1)[C@@H](c1ccccc1)[C@@H](CO)N2Cc1ccccc1F	DENV2 CPE 24 (no result: miR-122 sensor, Cneo AK release)
CCOC(=O)N1CCC(NCCNC(=O)c2ccc(F)c(F)c2)CC1	DENV2 CPE 21.1 (no result: miR-122 sensor)
C[C@H](CO)N1C[C@H](C)[C@@H](CN(C)Cc2ccc(C(=O)Nc3ccccc3N)cc2)Oc2c(NC(=O)Nc3ccccc3)cccc2C1=O	miR-122 sensor 97[16.7 µM]
CC(C)(C)NS(=O)(=O)c1ccc(OCC(=O)NCCC2=CCCCC2)cc1	none (no result: DENV2 CPE, E-selectin induc)
CC(=O)N1CC2(C1)[C@H](c1ccc(-c3ccc(C#N)cc3)cc1)[C@@H](CO)N2CCC(F)(F)F	none (no result: miR-122 sensor, Cneo AK release)
COc1ccc2c(c1)CCc1c(C(=O)N(C)c3ccccc3)noc1-2	Ecoli rRNA inh -42.9
CCOC(=O)c1sc(NC(=O)CN2C(=O)C3CC=CCC3C2=O)nc1C (centres undefined)	E-selectin induc 151
COCC(=O)N1CC(=O)N2[C@@H](CO)[C@@H](c3ccc(C#Cc4cccc(OC)c4)cc3)[C@@H]2C1	none (no result: miR-122 sensor, Cneo AK release)
CCn1c(=O)c2cc(S(=O)(=O)NCc3ccccc3)ccc2n(CC)c1=O	none (no result: DENV2 CPE, Ecoli rRNA inh, E-selectin induc)
O=C(c1cccnc1)N1CC2(C1)[C@@H](c1ccccc1)[C@@H](CO)N2CC1CC1	DENV2 CPE 20 (no result: miR-122 sensor, Cneo AK release)
CCN(CC)c1ccc(/C=N/N2C(=O)c3ccccc3C2=O)c(O)c1	DENV2 CPE 42.4 (no result: E-selectin induc)
C/C(=N\N1CCN(Cc2ccc(Cl)cc2)CC1)c1ccc(F)cc1	Ecoli rRNA inh -17.5
Cc1ccc(S(=O)(=O)N[C@@H]2CC[C@@H](CC(=O)N3CCN(c4ccccc4)CC3)O[C@@H]2CO)cc1	none (no result: miR-122 sensor)
O=C(CNc1cccc(Cl)c1)NNC(=S)NCc1ccccc1	Ecoli rRNA inh -24.1
COc1ccccc1NC(=O)c1ccc(S(=O)(=O)N(C)c2ccccc2OC)cc1	none
C[C@@H]1C(=O)N[C@H](c2ccc(F)cc2)CC=CC[C@H](C)Oc2ccccc2C(=O)N1C (mixture of isomers)	none (no result: DENV2 CPE, miR-122 sensor, Cneo AK release, E-selectin induc)
Cc1ccc(C2=C(CC(=O)O)C(=O)CC2)cc1	none (no result: DENV2 CPE, Ecoli rRNA inh, E-selectin induc)
C/C=C/c1ccc([C@H]2[C@H](CO)N[C@H]2CN(C(=O)C2CCC2)C(C)C)cc1	DENV2 CPE 22.6
Cc1cccc(-c2ccc([C@H]3[C@@H](CO)N4C(=O)CN(C(=O)Cc5ccccn5)C[C@@H]34)cc2)c1	none (no result: miR-122 sensor, Cneo AK release)
CC(C)NC(=O)Nc1ccc2c(c1)C(=O)N([C@@H](C)CO)C[C@@H](C)[C@H](CN(C)S(=O)(=O)c1cn(C)cn1)OCCCC[C@@H](C)O2	none (no result: E-selectin induc)
COc1cccc(CN(Cc2cccnc2)S(=O)(=O)c2ccc(-n3cnnn3)c(C)c2)c1	Ecoli rRNA inh -24.8 (no result: E-selectin induc)
CCC(=O)N1C[C@H](C)[C@@H](OC)CN(C)C(=O)c2ccc(NC(=O)Nc3ccc(Cl)cc3)cc2OC[C@@H]1C	none (no result: miR-122 sensor, Cneo AK release)
C[C@H]1CN([C@@H](C)CO)C(=O)c2cc(NC(=O)C3CC3)ccc2O[C@H]1CN(C)S(=O)(=O)c1cccs1	DENV2 CPE 36
CC(NCCC1(Cc2ccccc2Cl)CCOC(C)(C)C1)c1cccs1 (centres undefined)	Ecoli rRNA inh -39
O=C(c1cccnc1)N1CC2(C1)[C@@H](c1ccccc1)[C@H](CO)N2C(=O)c1cccnc1	none (no result: DENV2 CPE, miR-122 sensor, Cneo AK release, E-selectin induc)
